From ChEMBL document CHEMBL4219111, “Multifunctional 5,6-dimethoxybenzo[d]isothiazol-3(2H)-one-N-alkylbenzylamine derivatives with acetylcholinesterase, monoamine oxidases and β-amyloid aggregation inhibitory activities as potential agents against Alzheimer's disease” (Bioorg Med Chem, 2018)
Calls of active or inactive are those of the source. The calls are words filed in the database; no cut-off is given here.

Tests used:
[1] = target: T1, Amine oxidase [flavin-containing] A (Homo sapiens, UniProt P21397); assay: Inhibition of recombinant human MAO-A using kynuramine as substrate after 30 mins by fluorescence assay
T1 sequence (P21397 whole entry): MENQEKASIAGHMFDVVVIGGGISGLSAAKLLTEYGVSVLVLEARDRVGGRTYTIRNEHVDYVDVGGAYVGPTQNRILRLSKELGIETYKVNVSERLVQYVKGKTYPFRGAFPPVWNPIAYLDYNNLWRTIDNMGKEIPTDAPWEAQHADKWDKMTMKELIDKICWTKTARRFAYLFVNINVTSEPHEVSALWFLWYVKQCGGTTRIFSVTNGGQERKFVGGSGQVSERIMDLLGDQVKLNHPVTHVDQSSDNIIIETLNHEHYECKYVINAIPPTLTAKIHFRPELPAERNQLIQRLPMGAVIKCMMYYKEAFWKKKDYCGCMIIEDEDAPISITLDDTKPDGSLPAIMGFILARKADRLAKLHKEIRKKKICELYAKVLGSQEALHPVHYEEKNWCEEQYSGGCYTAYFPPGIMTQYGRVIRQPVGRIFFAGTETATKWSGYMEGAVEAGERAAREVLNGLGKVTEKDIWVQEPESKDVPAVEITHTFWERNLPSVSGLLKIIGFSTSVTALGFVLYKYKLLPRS

Rattus norvegicus = organism: Rattus norvegicus; assay: Inhibition of rat serum BuChE using butyrylthiocholine iodide as substrate measured at 50 uM after 15 mins by Ellman's method relative to control
Procedure, shortened: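 Rat serum (25%) as enzyme source; modified Ellman method in […] pH 7.4 with 1 mmol/L butyrylthiocholine iodide and 0.2% DTNB; 37 °C for 15 min, absorbance at 405 nm. Percent inhibition at 50 µM test compound, each concentration in triplicate.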

[2] = target: Amyloid-beta precursor protein (Homo sapiens) (UniProt P05067); assay: Inhibition of self-induced aggregation of amyloid beta (1 to 42) (unknown origin) at 25 uM after 24 hrs by thioflavin T fluorescence-based fluorometric method relative to control
Procedure, shortened: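 Aβ1-42 pretreated in HFIP 24 h at room temperature, dried, redissolved in DMSO. Peptide (25 µM final) incubated with compound (25 µM final) in 50 mM phosphate pH 7.4 for 24 h at 37 °C. ThT (5 µM) added in 50 mM glycine-NaOH pH 8.5; fluorescence read at ex 446/em 490 nm. Inhibition = (1 − IFi/IFc)×100 after background subtraction, triplicate.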

[3] = target: T2, Amine oxidase [flavin-containing] B (Homo sapiens, UniProt P27338); assay: Inhibition of recombinant human MAO-B using kynuramine as substrate after 30 mins by fluorescence assay
T2 sequence (P27338 whole entry): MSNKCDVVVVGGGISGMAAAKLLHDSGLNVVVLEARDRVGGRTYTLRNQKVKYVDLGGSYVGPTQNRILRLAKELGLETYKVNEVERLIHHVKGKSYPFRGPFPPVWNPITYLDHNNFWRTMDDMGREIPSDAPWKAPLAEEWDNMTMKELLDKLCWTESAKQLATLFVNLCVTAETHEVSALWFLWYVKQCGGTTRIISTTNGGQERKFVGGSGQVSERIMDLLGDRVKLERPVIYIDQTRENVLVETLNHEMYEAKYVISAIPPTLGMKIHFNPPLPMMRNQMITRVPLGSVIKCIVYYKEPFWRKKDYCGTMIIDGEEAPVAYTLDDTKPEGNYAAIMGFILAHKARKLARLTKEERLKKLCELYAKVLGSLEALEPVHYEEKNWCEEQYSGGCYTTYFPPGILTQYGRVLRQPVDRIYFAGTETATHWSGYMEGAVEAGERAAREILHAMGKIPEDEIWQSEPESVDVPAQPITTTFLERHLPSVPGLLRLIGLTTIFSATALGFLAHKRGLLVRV

Homo sapiens = organism: Homo sapiens; assay: Selectivity index, ratio of IC50 for recombinant human MAO-A to IC50 for recombinant human MAO-B
Procedure, shortened: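 Ratio of IC50s, each from a sigmoidal curve of initial kynuramine oxidation rate versus log inhibitor concentration. Curves used six concentrations within 0-100 µM, spanning at least three orders of magnitude. IC50s determined in triplicate.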

Acetylcholinesterase = Acetylcholinesterase (Electrophorus electricus, UniProt O42275); assay: Inhibition of Electrophorus electricus AChE using acetylthiocholine iodide as substrate measured after 15 mins by Ellman's method
[4] = Antioxidant activity assessed as trolox equivalents of AAPH radical scavenging activity at 5 uM preincubated for 15 mins followed by AAPH addition measured every min for 90 mins by ORAC-FL assay; format: functional
Procedure, shortened: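 ORAC-FL in 75 mM phosphate buffer pH 7.4, 200 µL final. Sample plus fluorescein (150 nM final) pre-incubated 15 min at 37 °C, then AAPH added (12 mM final). Fluorescence read every minute for 90 min, ex 485/em 535 nm, normalized to FL+AAPH blank. Trolox standard 1-8 µM final; values given as µM Trolox equivalent per µM compound. Duplicate wells, at least three independent assays.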

[5] = target: T2, Amine oxidase [flavin-containing] B; assay: Inhibition of recombinant human MAO-B at 10 uM using kynuramine as substrate after 30 mins by fluorescence assay relative to control; settings: 0.5 h
Procedure, shortened: (§1)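 Recombinant human MAO-A or MAO-B, kynuramine substrate (45 µM for MAO-A, 30 µM for MAO-B), in 100 mM potassium phosphate pH 7.40 with 20.2 mM KCl and under 4% DMSO. Enzyme (7.5 µg/mL) starts the reaction; 30 min at 37 °C. Stopped with NaOH plus water, centrifuged, supernatant fluorescence read at ex 310/em 400 nm. Percent inhibition at 10 µM.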

[6] = target: T1, Amine oxidase [flavin-containing] A; assay: Inhibition of recombinant human MAO-A at 10 uM using kynuramine as substrate after 30 mins by fluorescence assay relative to control; settings: 0.5 h; procedure, shortened: as §1
[7] = target: Acetylcholinesterase (Electrophorus electricus) (UniProt O42275); assay: Mixed type inhibition of Electrophorus electricus AChE at 0.1 to 0.5 uM using varying levels of acetylthiocholine iodide as substrate incubated for 15 mins followed by substrate addition by Lineweaver-Burk plot analysis
[8] = Effective permeability of the compound at 100 ug/ml after 18 hrs by PAMPA-BBB assay

Acetylcholinesterase, sequence (O42275 whole entry): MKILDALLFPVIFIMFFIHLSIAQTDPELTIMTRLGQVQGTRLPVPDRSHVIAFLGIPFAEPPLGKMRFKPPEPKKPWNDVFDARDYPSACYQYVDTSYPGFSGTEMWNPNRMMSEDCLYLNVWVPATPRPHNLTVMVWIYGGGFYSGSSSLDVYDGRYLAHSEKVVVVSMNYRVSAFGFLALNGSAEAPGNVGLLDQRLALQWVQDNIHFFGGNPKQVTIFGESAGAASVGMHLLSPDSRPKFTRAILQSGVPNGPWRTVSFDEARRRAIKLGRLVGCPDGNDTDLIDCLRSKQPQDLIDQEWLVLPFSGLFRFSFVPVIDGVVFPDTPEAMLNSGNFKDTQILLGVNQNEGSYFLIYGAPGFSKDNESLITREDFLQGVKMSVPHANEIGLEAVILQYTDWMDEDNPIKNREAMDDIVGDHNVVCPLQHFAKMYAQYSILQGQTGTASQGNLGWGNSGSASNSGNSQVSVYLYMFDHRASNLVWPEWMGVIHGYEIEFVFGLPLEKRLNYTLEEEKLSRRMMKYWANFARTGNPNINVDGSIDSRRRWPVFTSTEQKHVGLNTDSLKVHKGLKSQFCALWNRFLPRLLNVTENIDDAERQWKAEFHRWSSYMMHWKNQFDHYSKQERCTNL
Amyloid-beta precursor protein (Homo sapiens), sequence (P05067 whole entry): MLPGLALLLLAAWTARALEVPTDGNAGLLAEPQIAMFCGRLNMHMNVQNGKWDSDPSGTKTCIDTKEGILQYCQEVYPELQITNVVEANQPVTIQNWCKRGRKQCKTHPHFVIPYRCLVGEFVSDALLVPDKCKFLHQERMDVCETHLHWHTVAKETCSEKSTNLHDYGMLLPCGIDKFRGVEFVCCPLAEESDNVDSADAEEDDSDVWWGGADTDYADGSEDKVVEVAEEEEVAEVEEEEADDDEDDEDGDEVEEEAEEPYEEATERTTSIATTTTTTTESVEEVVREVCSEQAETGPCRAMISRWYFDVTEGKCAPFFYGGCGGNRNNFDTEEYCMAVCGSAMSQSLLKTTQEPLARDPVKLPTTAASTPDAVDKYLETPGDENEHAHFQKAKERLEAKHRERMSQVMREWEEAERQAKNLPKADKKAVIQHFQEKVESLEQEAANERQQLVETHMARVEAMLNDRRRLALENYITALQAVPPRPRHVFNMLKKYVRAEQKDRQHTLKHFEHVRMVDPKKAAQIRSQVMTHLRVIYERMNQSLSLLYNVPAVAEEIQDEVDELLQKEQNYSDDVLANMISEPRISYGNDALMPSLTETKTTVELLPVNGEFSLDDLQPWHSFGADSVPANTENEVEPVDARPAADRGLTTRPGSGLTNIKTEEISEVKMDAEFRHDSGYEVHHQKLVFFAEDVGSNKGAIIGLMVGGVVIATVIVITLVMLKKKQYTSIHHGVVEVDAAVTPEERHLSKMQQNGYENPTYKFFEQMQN
Acetylcholinesterase (Electrophorus electricus), sequence (O42275 24-633 limits assumed): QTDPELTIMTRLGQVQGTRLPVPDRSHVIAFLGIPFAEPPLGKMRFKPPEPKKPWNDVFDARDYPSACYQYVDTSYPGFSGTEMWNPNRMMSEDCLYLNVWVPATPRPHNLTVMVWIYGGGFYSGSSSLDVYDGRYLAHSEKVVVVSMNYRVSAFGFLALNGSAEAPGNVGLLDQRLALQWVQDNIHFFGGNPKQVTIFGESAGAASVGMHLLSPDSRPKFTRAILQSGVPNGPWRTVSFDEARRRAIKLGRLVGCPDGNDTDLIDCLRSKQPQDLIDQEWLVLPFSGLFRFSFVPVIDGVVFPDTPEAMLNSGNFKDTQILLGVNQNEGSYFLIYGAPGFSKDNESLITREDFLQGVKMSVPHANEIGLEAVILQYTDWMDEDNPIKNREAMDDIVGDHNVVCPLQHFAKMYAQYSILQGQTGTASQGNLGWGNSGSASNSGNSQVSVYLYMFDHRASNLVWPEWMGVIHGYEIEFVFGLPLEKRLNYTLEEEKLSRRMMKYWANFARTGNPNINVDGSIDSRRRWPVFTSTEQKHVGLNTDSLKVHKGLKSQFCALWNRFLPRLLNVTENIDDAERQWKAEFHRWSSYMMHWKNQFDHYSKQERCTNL

| SMILES | IC50 [1] [µM] | inhibition (Rattus norvegicus) [%] | inhibition [2] [%] | IC50 [3] [µM] | Ratio IC50 (Homo sapiens) | IC50 (Acetylcholinesterase) [µM] | Activity [4] [equiv] | inhibition at 10 µM [5] [%] | inhibition at 10 µM [6] [%] | inhibition [7] | Papp at 18 h, 100 ug/ml [8] [×10⁻⁶ cm/s] |
| --- | --- | --- | --- | --- | --- | --- | --- | --- | --- | --- | --- |
| CCN(CCCCCCn1sc2cc(OC)c(OC)cc2c1=O)Cc1ccccc1N(C)C | 3.4 | 46.8 | 31.2 | 19.6 | 0.17 | 0.56 | 0.35 |  |  |  |  |
| CCN(CCCCCCN1C(=O)c2cc(OC)c(OC)cc2S1(=O)=O)Cc1ccccc1 |  | 35.7 | 6 |  |  | 13.1 | 0.2 | 38.9 | 30.2 |  |  |
| COc1cc2sn(CCCN(C)Cc3ccccc3)c(=O)c2cc1OC | 6.9 | 11.5 | 7.6 |  |  | 7.5 | 0.91 | 44.4 |  |  |  |
| COc1ccccc1CN(C)CCCCCCn1c(=O)c2cc(OC)c(OC)cc2[s+]1[O-] (centres undefined) |  | 28.7 | 38 |  |  | 0.8 | 0.33 | 12.2 | 23.8 |  |  |
| CCN(CCCCn1sc2cc(OC)c(OC)cc2c1=O)Cc1ccccc1OC | 9.6 | 36.4 | 21.1 | 19.4 | 0.49 | 4.99 | 0.3 |  |  |  |  |
| COc1ccccc1CN(C)CCCn1sc2cc(OC)c(OC)cc2c1=O | 9.4 | 10.8 | 21.8 |  |  | 12 | 0.83 | 48.6 |  |  |  |
| CCN(CCCCCCn1c(=O)c2cc(OC)c(OC)cc2[s+]1[O-])Cc1ccccc1 (centres undefined) |  | 8.1 | 29.2 |  |  | 0.38 | 0.23 | 14.6 | 21.5 |  |  |
| CCN(CCCCn1sc2cc(OC)c(OC)cc2c1=O)Cc1ccccc1N(C)C | 9.9 | 32.6 | 11.7 |  |  | 7.1 | 0.34 | 46.5 |  |  |  |
| COc1cc2sn(CCCCN(C)Cc3ccccc3)c(=O)c2cc1OC | 8.9 | 14.7 | 17.3 | 19.7 | 0.45 | 1.2 | 0.21 |  |  |  |  |
| CCN(CCCCCCn1sc2cc(OC)c(OC)cc2c1=O)Cc1ccccc1 | 8.2 | 48.2 | 35.4 | 20.1 | 0.41 | 0.29 | 0.27 |  |  | Active | 15.6 |
| CCN(CCCn1sc2cc(OC)c(OC)cc2c1=O)Cc1ccc(N(C)C)cc1 | 11.3 | 9.6 | 13.4 |  |  | 12.9 | 0.58 | 40.1 |  |  |  |
| CCN(CCCCn1sc2cc(OC)c(OC)cc2c1=O)Cc1ccc(N(C)C)cc1 | 15.9 | 23.2 | 32.5 | 18.8 | 0.85 | 8.85 | 2.14 |  |  |  |  |
